ChEMBL document CHEMBL1806434, “Acyclic nucleoside phosphonates with a branched 2-(2-phosphonoethoxy)ethyl chain: efficient synthesis and antiviral activity” (Bioorg Med Chem, 2011)
Activity calls are given as the source filed them. The calls are words filed in the database; no cut-off is given here.

Experiments:
Human alphaherpesvirus 3 [1] = assay: Antiviral activity against Varicella-zoster virus strain OKA expressing thymidine kinase assessed as reduction of virus induced cytopathicity by cell based assay; format: functional; details: for EC50: Human alphaherpesvirus 3, strain Oka vaccine; for Activity: strain Oka vaccine
Outline: (§1)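 Confluent cell monolayers infected with 100 CCID50 virus, or 20 PFU for plaque assays, then incubated with serial compound dilutions. Host cells listed for the non-HIV panel are HEL fibroblasts, Vero, HeLa, CRFK or MDCK. Cytopathicity is scored, or plaques counted for VZV, once infected untreated controls reach full CPE.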

Human alphaherpesvirus 3 [2] = assay: Antiviral activity against thymidine kinase-deficient Varicella-zoster virus 07/1 assessed as reduction of virus induced cytopathicity by cell based assay; format: functional, organism-based; details: for EC50: Human alphaherpesvirus 3, 07/1; outline: as §1
Human alphaherpesvirus 1 [3] = assay: Antiviral activity against Herpes simplex virus 1 strain KOS assessed as reduction of virus induced cytopathicity by cell based assay; format: functional, organism-based; details: for EC50: Human alphaherpesvirus 1, KOS; outline: as §1
Human alphaherpesvirus 2 = assay: Antiviral activity against Herpes simplex virus 2 strain G assessed as reduction of virus induced cytopathicity by cell based assay; format: functional, organism-based; details: for EC50: Human alphaherpesvirus 2, strain G; outline: as §1
Human alphaherpesvirus 1 [4] = assay: Antiviral activity against thymidine kinase-deficient acyclovir-resistant Herpes simplex virus 1 strain KOS assessed as reduction of virus induced cytopathicity by cell based assay; format: functional, organism-based; details: for EC50: Human alphaherpesvirus 1, KOS; outline: as §1
Human betaherpesvirus 5 [5] = assay: Antiviral activity against Human cytomegalovirus Davis assessed as reduction of virus induced cytopathicity by cell based assay; format: functional, organism-based; details: for EC50: Human betaherpesvirus 5, Davis; outline: as §1
Vaccinia virus = assay: Antiviral activity against Vaccinia virus Lederle assessed as reduction of virus induced cytopathicity by cell based assay; format: functional, organism-based; details: Orthopoxvirus vaccinia; outline: as §1
[6] = Cytotoxicity against human HEL cells assessed as alteration of cell morphology after 3 days by microscopic analysis; format: cell-based
Outline: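 MCC taken as the lowest compound concentration producing microscopically detectable alteration of HEL fibroblast morphology.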

HEL = assay: Cytotoxicity against human HEL cells after 3 days by coulter counter; format: cell-based; details: 72 h
Outline: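 HEL cells seeded at 5 × 10^3 cells/well and allowed to proliferate for 24 h, then exposed to a range of compound concentrations for 3 days at 37 °C. Cells counted with a Coulter counter.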

[7] = test system: Vesicular stomatitis virus; assay: Antiviral activity against Vesicular stomatitis virus assessed as reduction of virus induced cytopathicity by cell based assay; format: functional, organism-based; outline: as §1
Coxsackievirus B4 = assay: Antiviral activity against Coxsackievirus B4 assessed as reduction of virus induced cytopathicity by cell based assay; format: functional, organism-based
Outline: (§2)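 Confluent cell monolayers in 96-well plates (HEL, Vero, HeLa, CRFK or MDCK; the cell type per virus is not specified) infected with 100 CCID50 virus or 20 PFU and incubated with serial compound dilutions. Cytopathicity scored once it was complete in untreated infected controls.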

[8] = test system: Respiratory syncytial virus; assay: Antiviral activity against Respiratory syncytial virus Long assessed as reduction of virus induced cytopathicity by cell based assay; format: functional, organism-based; outline: as §2
Human respirovirus 3 = assay: Antiviral activity against Human parainfluenza virus 3 assessed as reduction of virus induced cytopathicity by cell based assay; format: functional, organism-based; outline: as §2
[9] = test system: Mammalian orthoreovirus 1; assay: Antiviral activity against Reovirus-1 assessed as reduction of virus induced cytopathicity by cell based assay; format: functional, organism-based; outline: as §2
Sindbis virus = assay: Antiviral activity against Sindbis virus assessed as reduction of virus induced cytopathicity by cell based assay; format: functional, organism-based; outline: as §2
Punta Toro virus = assay: Antiviral activity against Punta Toro virus assessed as reduction of virus induced cytopathicity by cell based assay; format: functional, organism-based; outline: as §2
Human alphaherpesvirus 3 [10] = assay: Antiviral activity against Varicella-zoster virus YS expressing thymidine kinase assessed as reduction of virus induced cytopathicity by cell based assay; format: functional, organism-based; details: for EC50: Human alphaherpesvirus 3, YS
Human alphaherpesvirus 3 [11] = assay: Antiviral activity against thymidine kinase-deficient Varicella-zoster virus YS/R assessed as reduction of virus induced cytopathicity by cell based assay; format: functional, organism-based; details: for EC50: Human alphaherpesvirus 3, YS/R
Human betaherpesvirus 5 [12] = assay: Antiviral activity against Human cytomegalovirus strain AD169 assessed as reduction of virus induced cytopathicity by cell based assay; format: functional, organism-based; details: for EC50: Human betaherpesvirus 5, AD169; outline: as §1
L1210 = assay: Cytostatic activity against mouse L1210 cells; format: functional
FM3A = assay: Cytostatic activity against mouse FM3A cells; format: functional
CCRF-CEM = assay: Cytostatic activity against human CEM cells; format: cell-based

Structure (SMILES): CC(CP(=O)(O)O)OCCn1ccc(N)nc1=O (stereo not drawn)
- EC50 (Human alphaherpesvirus 3 [1]): 130 µM
- EC50 (Human alphaherpesvirus 3 [2]): 168 µM
- EC50 (Human alphaherpesvirus 1 [3]): > 361 µM
- EC50 (Human alphaherpesvirus 2): > 361 µM
- EC50 (Human alphaherpesvirus 1 [4]): > 361 µM
- EC50 (Human betaherpesvirus 5 [5]): > 361 µM
- EC50 (Vaccinia virus): > 361 µM
- MCC at 72 h [6]: > 361 µM
- CC50 (HEL): 307 µM
- Activity [7]: inactive
- Activity (Coxsackievirus B4): inactive
- Activity [8]: inactive
- Activity (Human respirovirus 3): inactive
- Activity [9]: inactive
- Activity (Sindbis virus): inactive
- Activity (Punta Toro virus): inactive

Structure (SMILES): Nc1nc2c(ncn2CCOC(CO)CP(=O)(O)O)c(=O)[nH]1 (stereo not drawn)
- EC50 (Human alphaherpesvirus 3 [1]): > 300 µM
- EC50 (Human alphaherpesvirus 3 [2]): > 300 µM
- EC50 (Human alphaherpesvirus 1 [3]): 156 µM
- EC50 (Human alphaherpesvirus 2): 156 µM
- EC50 (Human alphaherpesvirus 1 [4]): 261 µM
- EC50 (Human betaherpesvirus 5 [5]): 165 µM
- EC50 (Vaccinia virus): > 300 µM
- MCC at 72 h [6]: > 300 µM
- CC50 (HEL): 300 µM
- Activity [7]: inactive
- Activity (Coxsackievirus B4): inactive
- Activity [8]: inactive
- Activity (Human respirovirus 3): inactive
- Activity [9]: inactive
- Activity (Sindbis virus): inactive
- Activity (Punta Toro virus): inactive

Structure (SMILES): Nc1nc(O)c2ncn(COC(CO)CO)c2n1 [GANCICLOVIR]
- EC50 (Human alphaherpesvirus 1 [3]): 0.017 µM
- EC50 (Human alphaherpesvirus 2): 0.023 µM
- EC50 (Human alphaherpesvirus 1 [4]): 0.12 µM
- EC50 (Vaccinia virus): > 100 µM
- MCC at 72 h [6]: > 394 µM
- CC50 (HEL): 543 µM

Structure (SMILES): Nc1ncnc2c1ncn2CCOC(Cc1ccccc1)CP(=O)(O)O (stereo not drawn)
- EC50 (Human alphaherpesvirus 3 [10]): 2.9 µM
- EC50 (Human alphaherpesvirus 3 [1]): 2.9 µM
- EC50 (Human alphaherpesvirus 3 [2]): 4.7 µM
- EC50 (Human alphaherpesvirus 3 [11]): 2.5 µM
- EC50 (Human alphaherpesvirus 1 [3]): 53 µM
- EC50 (Human alphaherpesvirus 2): 86 µM
- EC50 (Human alphaherpesvirus 1 [4]): 53 µM
- EC50 (Human betaherpesvirus 5 [12]): 59 µM
- EC50 (Human betaherpesvirus 5 [5]): 68 µM
- EC50 (Vaccinia virus): > 265 µM
- MCC at 72 h [6]: > 265 µM
- CC50 (HEL): ≥ 247 µM
- CC50 (L1210): 273 µM
- CC50 (FM3A): 90 µM
- CC50 (CCRF-CEM): 530 µM
- Activity [7]: inactive
- Activity (Coxsackievirus B4): inactive
- Activity [8]: inactive
- Activity (Human respirovirus 3): inactive
- Activity [9]: inactive
- Activity (Sindbis virus): inactive
- Activity (Punta Toro virus): inactive

Structure (SMILES): CC(CP(=O)(O)O)OCCn1ccc(=O)[nH]c1=O (stereo not drawn)
- EC50 (Human alphaherpesvirus 3 [10]): 9.9 µM
- EC50 (Human alphaherpesvirus 3 [1]): 6.3 µM
- EC50 (Human alphaherpesvirus 3 [2]): 13 µM
- EC50 (Human alphaherpesvirus 3 [11]): 12 µM
- EC50 (Human alphaherpesvirus 1 [3]): 43 µM
- EC50 (Human alphaherpesvirus 2): 34 µM
- EC50 (Human alphaherpesvirus 1 [4]): 97 µM
- EC50 (Human betaherpesvirus 5 [12]): 36 µM
- EC50 (Human betaherpesvirus 5 [5]): 34 µM
- EC50 (Vaccinia virus): > 360 µM
- MCC at 72 h [6]: > 360 µM
- CC50 (HEL): 291 µM
- Activity [7]: inactive
- Activity (Coxsackievirus B4): inactive
- Activity [8]: inactive
- Activity (Human respirovirus 3): inactive
- Activity [9]: inactive
- Activity (Sindbis virus): inactive
- Activity (Punta Toro virus): inactive

Structure (SMILES): O=c1[nH]cnc2c1ncn2CCOC(COCc1ccccc1)CP(=O)(O)O (stereo not drawn)
- Activity (Human alphaherpesvirus 3 [10]): inactive
- Activity (Human alphaherpesvirus 3 [1]): inactive
- Activity (Human alphaherpesvirus 3 [2]): inactive
- Activity (Human alphaherpesvirus 3 [11]): inactive
- Activity (Human alphaherpesvirus 1 [3]): inactive
- Activity (Human alphaherpesvirus 2): inactive
- Activity (Human alphaherpesvirus 1 [4]): inactive
- Activity (Human betaherpesvirus 5 [12]): inactive
- Activity (Human betaherpesvirus 5 [5]): inactive
- Activity (Vaccinia virus): inactive
- Activity [7]: inactive
- Activity (Coxsackievirus B4): inactive
- Activity [8]: inactive
- Activity (Human respirovirus 3): inactive
- Activity [9]: inactive
- Activity (Sindbis virus): inactive
- Activity (Punta Toro virus): inactive

Structure (SMILES): Nc1ncnc2c1ncn2CCOC(COCc1ccccc1)CP(=O)(O)O (stereo not drawn)
- Activity (Human alphaherpesvirus 3 [10]): inactive
- Activity (Human alphaherpesvirus 3 [1]): inactive
- Activity (Human alphaherpesvirus 3 [2]): inactive
- Activity (Human alphaherpesvirus 3 [11]): inactive
- Activity (Human alphaherpesvirus 1 [3]): inactive
- Activity (Human alphaherpesvirus 2): inactive
- Activity (Human alphaherpesvirus 1 [4]): inactive
- Activity (Human betaherpesvirus 5 [12]): inactive
- Activity (Human betaherpesvirus 5 [5]): inactive
- Activity (Vaccinia virus): inactive
- Activity [7]: inactive
- Activity (Coxsackievirus B4): inactive
- Activity [8]: inactive
- Activity (Human respirovirus 3): inactive
- Activity [9]: inactive
- Activity (Sindbis virus): inactive
- Activity (Punta Toro virus): inactive
